In ChEMBL document CHEMBL4316598, “Synthesis, antiproliferative and apoptosis induction potential activities of novel bis(indolyl)hydrazide-hydrazone derivatives” (Bioorg Med Chem, 2019):
Converted amounts (≈) assume the structure as drawn. The source made the active and inactive calls. The calls are words filed in the database; no cut-off is given here.

Key:
HeLa [1] = assay: Cytotoxicity against human HeLa cells assessed as reduction in cell viability after 4 hrs by MTT assay; format: functional, cell-based
How it was run: (§1)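 MTT: 10,000–20,000 cells/well attached for 16 h, then washed twice with serum-free RPMI. Treated with 1–200 µM for 4 h, 3 parallel runs per concentration. MTT added for 2 h; medium partly removed and isopropanol added. A590 read. Viability = (A treated − A doxorubicin)/(A medium − A doxorubicin)×100. Mean of three experiments, triplicate wells each.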

MDA-MB-231 = assay: Cytotoxicity against human MDA-MB-231 cells assessed as reduction in cell viability after 4 hrs by MTT assay; format: functional, cell-based; settings: MDA-MB-231, 4 h; how it was run: as §1
MCF7 [2] = assay: Cytotoxicity against human MCF7 cells assessed as reduction in cell viability after 4 hrs by MTT assay; format: functional, cell-based; how it was run: as §1
A549 = assay: Cytotoxicity against human A549 cells assessed as reduction in cell viability after 4 hrs by MTT assay; format: functional, cell-based; how it was run: as §1
HEK293 = assay: Cytotoxicity against HEK293 cells assessed as reduction in cell viability after 4 hrs by MTT assay; format: cell-based, Homo sapiens; how it was run: as §1
[3] = Cytotoxicity against human SW680 cells assessed as reduction in cell viability after 4 hrs by MTT assay; format: functional, cell-based
FaDu = assay: Cytotoxicity against human FADU cells assessed as reduction in cell viability after 4 hrs by MTT assay; format: functional, cell-based
SCC-25 = assay: Cytotoxicity against human SCC25 cells assessed as reduction in cell viability after 4 hrs by MTT assay; format: functional, cell-based; settings: SCC-25, 4 h
Detroit 562 = assay: Cytotoxicity against human Detroit 562 cells assessed as reduction in cell viability after 4 hrs by MTT assay; format: functional, cell-based; settings: Detroit 562, 4 h
HeLa [4] = assay: Induction of caspase-dependent apoptosis in human HeLa cells assessed as activation of caspase-3 at 3 uM after 24 hrs by Western blot analysis; format: functional, cell-based
How it was run: (§2)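 Cleaved caspase-3 immunoblot. Cells were exposed at 1, 3 and 5 µM for 24 h at 37 °C, with paclitaxel 3 µM as positive control. Lysis was in ice-cold Triton X-100 buffer, and protein was measured by BCA. Lysates were separated by electrophoresis, transferred to nitrocellulose and blocked in milk. Primary antibody was applied overnight at 4 °C and secondary for 1 h at 28 °C. Detection was by enhanced chemiluminescence.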

MCF7 [5] = assay: Induction of caspase-dependent apoptosis in human MCF7 cells assessed as activation of caspase-3 at 3 uM after 24 hrs by Western blot analysis; format: functional, cell-based; how it was run: as §2
DU-145 = assay: Antiproliferative activity against human DU145 cells by MTS assay; format: functional, cell-based
[6] = Homo sapiens, MCF7, 4 h, read-out: IC50
[7] = Homo sapiens, A549, 4 h, read-out: IC50
[8] = Homo sapiens, HeLa, 4 h, read-out: IC50

SMILES	IC50 (HeLa [1]; hela)	IC50 (MDA-MB-231) [µM]	IC50 (MCF7 [2]; [6]) [µM]	IC50 (A549; [7]) [µM]	IC50 (HEK293; hek293)	IC50 (HeLa [1]; [8]) [µM]	IC50 (MCF7 [2]; mcf7)	further results
Cn1cc(/C=N\NC(=O)c2cn(C)c3ccccc23)c2ccccc21	Not Active	18.9	31.3	19	Non-Toxic			
COc1cccc2c1C(=O)c1c(O)c3c(c(O)c1C2=O)C[C@@](O)(C(=O)CO)C[C@@H]3O[C@H]1C[C@H](N)[C@H](O)[C@H](C)O1 [DOXORUBICIN]		3.1	0.23 to 0.98	0.89 to 2.11		0.36 to 1.09		IC50 (HEK293; Homo sapiens, HEK293, 4 h, read-out: IC50): > 200 µM; IC50 [3]: 1.2 µM; IC50 (FaDu): 0.68 µM; IC50 (SCC-25): 2.24 µM; IC50 (Detroit 562): 1.26 µM
Cn1cc(C(=O)N/N=C\c2c[nH]c3ccccc23)c2cc(Br)ccc21	Not Active	14.2			Non-Toxic		Not Active	IC50 (A549; a549): Not Active
CC(=O)O[C@H]1C(=O)[C@@]2(C)[C@H]([C@H](OC(=O)c3ccccc3)[C@]3(O)C[C@H](OC(=O)[C@H](O)[C@@H](NC(=O)c4ccccc4)c4ccccc4)C(C)=C1C3(C)C)[C@]1(OC(C)=O)CO[C@@H]1C[C@@H]2O								Activity (HeLa [4]): Active; Activity (MCF7 [5]): Active
O=C(N/C=C/c1c[nH]c2ccccc12)C(=O)c1c[nH]c2ccccc12								IC50 (DU-145): 7.6 µg/mL (≈ 23.1 µM)
COc1ccc2[nH]cc(/C=N\NC(=O)c3cn(C)c4ccc(Br)cc34)c2c1		22.7		12.8	Non-Toxic	14.2	Not Active	
